According to article PMC3677027 (The Biochemical journal, 2012):
Entries after “also recorded” stand apart in the source; their conditions may differ. Ends that are not written are not given here.

Tests used:
EphA4 AP = EphA4 AP (Homo sapiens, UniProt P54764); assay: ELISA inhibition of EphA4 AP binding to immobilized ephrin-A5 Fc; conditions: for IC50 value relative to unmodified KYL (in words): KYL alanine scan, ELISA, 0.05 nM EphA4 AP, ephrin-A5 Fc immobilized
Outline: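 Peptides (purity ≥85%) were made as 10 mM DMSO stocks and tested at varied concentrations. Each was incubated for 3 h with 0.05 nM EphA4 AP in protein A wells precoated with 1 µg/ml ephrin-A5 Fc. Bound AP was quantified with p-nitrophenyl phosphate substrate in SEAP buffer, read as absorbance at 405 nm, and inhibition was computed from that signal.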

[1] = Peptide stability in mouse serum; assay type: in vitro ADME; conditions: 37°C, ELISA read-out of residual antagonistic activity
Outline: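 Peptide at 100, 200 or 500 µM (depending on peptide) was held in mouse serum at 37 °C and sampled over time. Samples were diluted 1:20 into protein A wells carrying 1 µg/ml ephrin-A5 Fc, with 0.05 nM EphA4 AP, for 30 min at 4 °C. Bound AP was read as OD405 and normalised: peptide-free serum = 0, unincubated peptide = 1.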

I39A EphA4 AP mutant = I39A EphA4 AP mutant (Homo sapiens, UniProt P54764, I67A); assay: ELISA binding to immobilized ephrin-A5 Fc
Outline: (§1)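 Wild-type and mutant human EphA4 ephrin-binding domain–AP fusions were secreted from transfected HEK293T cells into Opti-MEM, and the medium was concentrated about 50-fold. Protein amount was estimated from AP activity. Ephrin-A5 Fc was captured at 0.5 µg/ml on protein A wells (1 h, RT, TBS/0.01% Tween 20), then EphA4 AP was added for 1 h. Bound AP was read with pNPP in SEAP buffer (pH 9.8) at OD405, minus Fc-only wells.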

Q43A EphA4 AP mutant = Q43A EphA4 AP mutant (Homo sapiens, UniProt P54764, Q71A); assay: ELISA binding to immobilized ephrin-A5 Fc
Outline: as §1

D33A EphA4 AP mutant = D33A EphA4 AP mutant (Homo sapiens, UniProt P54764, D61A); assay: ELISA binding to immobilized ephrin-A5 Fc
Outline: as §1

F126A EphA4 AP mutant = F126A EphA4 AP mutant (Homo sapiens, UniProt P54764, F154A); assay: ELISA binding to immobilized ephrin-A5 Fc
Outline: as §1

G132V EphA4 AP mutant = G132V EphA4 AP mutant (Homo sapiens, UniProt P54764, G160V); assay: ELISA binding to immobilized ephrin-A5 Fc
Outline: as §1

M136A EphA4 AP mutant = M136A EphA4 AP mutant (Homo sapiens, UniProt P54764, M164A); assay: ELISA binding to immobilized ephrin-A5 Fc
Outline: as §1

S30A EphA4 AP mutant = S30A EphA4 AP mutant (Homo sapiens, UniProt P54764, S58A); assay: ELISA binding to immobilized ephrin-A5 Fc
Outline: as §1

I131A EphA4 AP mutant = I131A EphA4 AP mutant (Homo sapiens, UniProt P54764, I159A); assay: ELISA binding to immobilized ephrin-A5 Fc
Outline: as §1

V129A EphA4 AP mutant = V129A EphA4 AP mutant (Homo sapiens, UniProt P54764, V157A); assay: ELISA binding to immobilized ephrin-A5 Fc
Outline: as §1

T76A EphA4 AP mutant = T76A EphA4 AP mutant (Homo sapiens, UniProt P54764, T104A); assay: ELISA binding to immobilized ephrin-A5 Fc
Outline: as §1

T41A EphA4 AP mutant = T41A EphA4 AP mutant (Homo sapiens, UniProt P54764, T69A); assay: ELISA binding to immobilized ephrin-A5 Fc
Outline: as §1

I31A EphA4 AP mutant = I31A EphA4 AP mutant (Homo sapiens, UniProt P54764, I59A); assay: ELISA binding to immobilized ephrin-A5 Fc
Outline: as §1

A165S EphA4 AP mutant = A165S EphA4 AP mutant (Homo sapiens, UniProt P54764, A193S); assay: ELISA binding to immobilized ephrin-A5 Fc
Outline: as §1

D123A EphA4 AP mutant = D123A EphA4 AP mutant (Homo sapiens, UniProt P54764, D151A); assay: ELISA binding to immobilized ephrin-A5 Fc
Outline: as §1

R134A EphA4 AP mutant = R134A EphA4 AP mutant (Homo sapiens, UniProt P54764, R162A); assay: ELISA binding to immobilized ephrin-A5 Fc
Outline: as §1

M32A EphA4 AP mutant = M32A EphA4 AP mutant (Homo sapiens, UniProt P54764, M60A); assay: ELISA binding to immobilized ephrin-A5 Fc
Outline: as §1

[2] = biological target: EphA4 ephrin-binding domain (residues 29-209) (human, UniProt P54764-1 29-209); assay: ITC
EphA4 Fc = EphA4 Fc (UniProt Q03137 20-547); assay: ELISA
[3] = read-out: inhibition of EphA4 AP binding to ephrin-A5 Fc

Chain of EphA4 AP (P54764 30-209 limits assumed): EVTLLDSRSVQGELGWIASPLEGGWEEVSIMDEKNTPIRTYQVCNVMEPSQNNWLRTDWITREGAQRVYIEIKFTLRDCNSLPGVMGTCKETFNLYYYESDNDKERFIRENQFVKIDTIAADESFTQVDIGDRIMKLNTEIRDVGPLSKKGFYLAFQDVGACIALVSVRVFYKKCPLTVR
Chain of T41A EphA4 AP mutant (P54764 30-209 T69A): as the sequence (P54764 30-209 limits assumed) above, with T40A counted along it
Chain of EphA4 ephrin-binding domain (residues 29-209) (P54764 29-209): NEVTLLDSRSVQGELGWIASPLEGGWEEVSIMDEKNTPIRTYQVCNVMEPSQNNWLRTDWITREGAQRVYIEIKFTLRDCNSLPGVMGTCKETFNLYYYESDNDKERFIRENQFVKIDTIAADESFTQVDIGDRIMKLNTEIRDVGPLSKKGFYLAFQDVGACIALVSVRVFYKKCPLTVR
Chain of M136A EphA4 AP mutant (P54764 30-209 M164A): as the sequence (P54764 30-209 limits assumed) above, with M135A counted along it
Chain of S30A EphA4 AP mutant (P54764 30-209 S58A): as the sequence (P54764 30-209 limits assumed) above, with S29A counted along it
Chain of EphA4 Fc (Q03137 20-547): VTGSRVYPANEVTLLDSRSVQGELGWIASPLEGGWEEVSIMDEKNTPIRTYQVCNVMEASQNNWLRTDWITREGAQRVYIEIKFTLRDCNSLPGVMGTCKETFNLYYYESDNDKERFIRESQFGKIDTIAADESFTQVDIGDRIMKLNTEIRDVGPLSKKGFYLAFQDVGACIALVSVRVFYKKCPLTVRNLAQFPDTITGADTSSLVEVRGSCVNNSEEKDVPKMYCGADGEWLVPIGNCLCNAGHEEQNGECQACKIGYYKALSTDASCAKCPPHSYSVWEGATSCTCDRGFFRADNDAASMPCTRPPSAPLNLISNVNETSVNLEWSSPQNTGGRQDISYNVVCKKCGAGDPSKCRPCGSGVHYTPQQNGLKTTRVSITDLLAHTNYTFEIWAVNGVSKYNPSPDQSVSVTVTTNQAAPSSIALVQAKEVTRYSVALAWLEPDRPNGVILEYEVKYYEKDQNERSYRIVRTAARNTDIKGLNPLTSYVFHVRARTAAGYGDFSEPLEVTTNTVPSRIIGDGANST
Chain of I39A EphA4 AP mutant (P54764 30-209 I67A): as the sequence (P54764 30-209 limits assumed) above, with I38A counted along it
Chain of A165S EphA4 AP mutant (P54764 30-209 A193S): as the sequence (P54764 30-209 limits assumed) above, with A164S counted along it
Chain of F126A EphA4 AP mutant (P54764 30-209 F154A): as the sequence (P54764 30-209 limits assumed) above, with F125A counted along it
Chain of G132V EphA4 AP mutant (P54764 30-209 G160V): as the sequence (P54764 30-209 limits assumed) above, with G131V counted along it
Chain of D33A EphA4 AP mutant (P54764 30-209 D61A): as the sequence (P54764 30-209 limits assumed) above, with D32A counted along it
Chain of V129A EphA4 AP mutant (P54764 30-209 V157A): as the sequence (P54764 30-209 limits assumed) above, with V128A counted along it
Chain of D123A EphA4 AP mutant (P54764 30-209 D151A): as the sequence (P54764 30-209 limits assumed) above, with D122A counted along it
Chain of I131A EphA4 AP mutant (P54764 30-209 I159A): as the sequence (P54764 30-209 limits assumed) above, with I130A counted along it
Chain of M32A EphA4 AP mutant (P54764 30-209 M60A): as the sequence (P54764 30-209 limits assumed) above, with M31A counted along it
Chain of T76A EphA4 AP mutant (P54764 30-209 T104A): as the sequence (P54764 30-209 limits assumed) above, with T75A counted along it
Chain of I31A EphA4 AP mutant (P54764 30-209 I59A): as the sequence (P54764 30-209 limits assumed) above, with I30A counted along it
Chain of Q43A EphA4 AP mutant (P54764 30-209 Q71A): as the sequence (P54764 30-209 limits assumed) above, with Q42A counted along it
Chain of R134A EphA4 AP mutant (P54764 30-209 R162A): as the sequence (P54764 30-209 limits assumed) above, with R133A counted along it

KYLPYWPVLASL [KYL-Ala10]
IC50 value relative to unmodified KYL (in words) (EphA4 AP): comparable to that of unmodified KYL

KYLPYWPVLSAL [KYL-Ala11]
IC50 value relative to unmodified KYL (in words) (EphA4 AP): comparable to that of unmodified KYL

KYLPYWPVLSSL [KYL]
inhibition at 5 µM (EphA4 AP; [3]): ~80%

VTMEAINLAFPG [VTM]
inhibition at 25 µM (EphA4 AP; [3]): ~80%
relative stability in mouse serum (in words) [1]: more stable than KYL and APY

B1: ephrin-A5: natural ephrin ligand of EphA4, used as Fc fusion (R&D Systems) (protein)
chain: QDPGSKAVADRYAVYWNSSNPRFQRGDYHIDVCINDYLDVFCPHYEDSVPEDKTERYVLYMVNFDGYSACDHTSKGFKRWECNRPHSPNGPLKFSEKFQLFTPFSLGFEFRPGREYFYISSAIPDNGRRSCLKLKVFVRPTNSCMKTIGVHDRVFDVNDKVENSLEPADDTVHESAEPSRGEN
modifications: left off: Fc, end not stated, kept
effect of mutation on ephrin-A5 binding (in words) (I39A EphA4 AP mutant): do not substantially affect
effect of mutation on ephrin-A5 binding (in words) (Q43A EphA4 AP mutant): also affect ephrin-A5 binding
effect of mutation on ephrin-A5 binding (in words) (D33A EphA4 AP mutant): also affect ephrin-A5 binding
effect of mutation on ephrin-A5 binding (in words) (F126A EphA4 AP mutant): severely impair
effect of mutation on ephrin-A5 binding (in words) (G132V EphA4 AP mutant): do not substantially affect
effect of mutation on ephrin-A5 binding (in words) (M136A EphA4 AP mutant): also affect ephrin-A5 binding
effect of mutation on ephrin-A5 binding (in words) (S30A EphA4 AP mutant): do not substantially affect
effect of mutation on ephrin-A5 binding (in words) (I131A EphA4 AP mutant): severely impair
effect of mutation on ephrin-A5 binding (in words) (V129A EphA4 AP mutant): do not substantially affect
effect of mutation on ephrin-A5 binding (in words) (T76A EphA4 AP mutant): severely impair
effect of mutation on ephrin-A5 binding (in words) (T41A EphA4 AP mutant): do not substantially affect; also recorded: does not affect ephrin-A5 binding
effect of mutation on ephrin-A5 binding (in words) (I31A EphA4 AP mutant): also affect ephrin-A5 binding
effect of mutation on ephrin-A5 binding (in words) (A165S EphA4 AP mutant): also affect ephrin-A5 binding
effect of mutation on ephrin-A5 binding (in words) (D123A EphA4 AP mutant): also affect ephrin-A5 binding
effect of mutation on ephrin-A5 binding (in words) (R134A EphA4 AP mutant): severely impair
effect of mutation on ephrin-A5 binding (in words) (M32A EphA4 AP mutant): also affect ephrin-A5 binding

VTMEAINLAFPG [VTM peptide]
Kd [2]: 4700 ± 100 nM

VTMEAINLAFPA [VTM-Ala12]
fold reduction of inhibitory potency against unmodified VTM (EphA4 Fc): < 2 fold

KYLPYWPVLSSL [KYL peptide]
Kd [2]: 850 ± 150 nM
